Test: Toxicity liver stage against HepG2, at 10uM
Format: cell-based
Set-up: test concentration 10 uM, cell line HepG2-A16-CD81EGFP
Details: human, HepG2-A16-CD81EGFP cells; read-out: INHIBITION
Summary of the method: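 Uninfected HepG2-A16-CD81EGFP cells, 3 × 10^3 per well, 1536-well, plated on prespotted compound at 10 μM final, parasite-free screening media added to match infected plates; puromycin 10 μM positive, DMSO 0.5% negative; run in parallel with 48 h PbLuc assay at 37 °C, 5% CO2; viability by CellTiter-Glo luminescence, normalized to controls.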

Compound	cytotoxicity at 10 µM [%]
O=C(CCCOc1ccccc1)N1CCCC(n2cncn2)C1 (stereo unspecified)	-8.57
Cn1c(C2CC2)nc2c1CCN(CC(=O)Nc1ccncc1)C2	-11.8
O=C(NCCN1C(=O)CCC1=O)c1nc2ccccc2c(=O)[nH]1	-8.99
COc1ccc(CNc2nnc(CC(C)(C)C)o2)cc1C#N	-10.1
O=S(=O)(C1CC1)N1C[C@@H]2CN(Cc3ccoc3)CCO[C@@H]2C1	-142
CC(C)(C)c1ncc(C(=O)NCCNc2ncccn2)s1	-1.62
Cc1cc(C)n(-c2cncc(NCCNC(=O)C(C)C)n2)n1	-2.91
Cc1ccc2nc(C(=O)N3CCNC(=O)C3c3cccc(F)c3)cn2c1 (stereo unspecified)	-5.66
CS(=O)(=O)N1CCOCC12CCN(c1nncs1)CC2	6.74
CC1(C(=O)N2CCOCC2)CN(Cc2c[nH]cn2)CCO1 (stereo unspecified)	-4.61
CC(C(=O)N(C)Cc1ccco1)n1cncn1 (stereo unspecified)	4.4
CN(CCCNC(=O)c1ccccc1OCC(N)=O)CC(F)(F)F	-7.53
Cc1noc(Cl)c1CCC(=O)N1CCN(Cc2ccncc2)CC1	-14.2
CS(=O)(=O)Cc1ccc(CNc2ncc(C#N)cc2Cl)cc1	3.47
CCN(CC)C(=O)CCCNC(=O)c1csc(NC2CC2)n1	8.67
O=C(NCCCn1ccccc1=O)c1cnc(-c2ccsc2)s1	0.956
COCC(NC1CCN(CC(C)C)CC1)c1ccnn1C (stereo unspecified)	4.22
CCCc1cc(=O)[nH]c(-c2ccccc2CN(C)CCC(C)C)n1	3.53
COCCN1C(=O)CCC12CCC(NCc1ccc(OC)cc1)CC2 (stereo unspecified)	11.5
CS(=O)(=O)NCC1CCCN(C(=O)COCC(F)(F)F)C1 (stereo unspecified)	-3.12
CCNc1ncc(-c2cc(-c3ccn(C)c3)nc(N)c2C#N)cn1	7.14

Compound	cytotoxicity at 10 µM [%]
CC(C)S(=O)(=O)N1CCC(Cc2cccc(C(=O)O)c2)C1 (stereo unspecified)	1.31
CCC(=O)Nc1ccc(C(C)Nc2nc3c(cnn3C)c(=O)[nH]2)cc1 (stereo unspecified)	4.01
Cc1nn(C)c(N2CCCN(C)CC2)c1CNC(=O)C(C)(C)C	-12
Cc1cnc(-c2nc(-c3cccc(CN4CCOCC4)c3)no2)cn1	-4.21
CC(=O)N1CCC(N2CCN(Cc3ccc(C)o3)C(CCO)C2)CC1 (stereo unspecified)	-3.57
CC(C)(C)OC(=O)N1CCCc2ccc(NCc3cc[nH]c3)cc21	34.1
CCn1nc(C)cc1C(=O)N1C[C@@H]2C[C@@H](c3nc(C)cs3)O[C@@H]2C1	3.39
CC(C)(C(=O)NCc1ccc(C#N)cc1)n1cc(Br)cn1	12.4
COCCO[C@H]1CCN(c2ccc(C)nn2)[C@H]1Cc1cnn(C)c1	2.5
COc1ccc(-c2nccc(C3CCCN3C)n2)cc1 (stereo unspecified)	9.97
CCN1CCN(C(=O)c2ccc(Cn3ccccc3=O)o2)CC1	-9.39
O=C1OCCN1CCNC(=O)C1(N2CCCCC2)Cc2ccccc2C1	-6.77
COCCN1CCC(CNCc2c[nH]nc2C(C)(C)C)CC1	-17
CN1C[C@H]2CNC[C@@]2(C(=O)NC2CCN(c3ncccc3C#N)CC2)C1	-0.766
CC(=O)OC1CN(c2nc3c(C)cccc3s2)C1	-5.14
COc1ccc(CN2CCCN(C(=O)C(C)n3ccnc3)CC2)cc1 (stereo unspecified)	-14.1
CC(C)C1SCC(=O)Nc2c1cnn2-c1ccc(Cl)cc1 (stereo unspecified)	47
c1ccc(CCNCC2Cn3nncc3CO2)cc1 (stereo unspecified)	7.61
COc1ccc2c(c1)nc1n2[C@@H](CN(C2CCC2)C2CCC2)COC1	5.96
CC(C)N(Cc1ccccc1)Cc1csc(-c2ncccn2)n1	7.76
CC(NC(=O)NCCCN1CCc2ccccc2C1)c1nncn1C (stereo unspecified)	-2.6

Compound	cytotoxicity at 10 µM [%]
CC(=O)CSc1sc2c(O)cc(=O)[nH]c2c1C(N)=O	-3.48
COc1cccc(C2c3c(n[nH]c3C)N=C3COC(=O)C32)c1OC (stereo unspecified)	-5.34
Cc1nc(N(C)C)nc(N(C)CCc2ccncc2)c1C	1.37
COCCn1ccnc1C1CCCN(c2ncnc3c(C)csc23)C1 (stereo unspecified)	2.57
CS(=O)(=O)NC[C@]12COC[C@H]1CN(CC1CCC1)C2	-110
CC(C)(C)c1n[nH]c(C2CN(C(=O)c3ccsc3)CCO2)n1 (stereo unspecified)	-12.3
C[C@@H]1CN(C(=O)c2cc(Cn3cnc4ccccc43)on2)C[C@H](C)O1	1.69
O=C(NC1CC1)c1nc(Cn2c(C(F)F)nc3ccccc32)no1	7.59
NCC1CCC(c2c(C(N)=O)sc3ccccc23)CC1 (stereo unspecified)	1.52
O=c1c2ccccc2nc2n1C(CSc1ccc(F)cc1)CN2 (stereo unspecified)	11.2
Cc1cc(C(F)(F)F)nn1CCCNC(=O)C1CCC1	-12.2
Cc1cc(C)c(CNC(=O)NCC2CCCO2)c(=O)[nH]1 (stereo unspecified)	-3.76
Cc1cccc(C)c1Oc1ncccc1CNC(=O)C1(C)CCCNC1 (stereo unspecified)	0.687
Oc1cccc(CNCc2ccc(-n3cncn3)nc2)c1	4.01
CN(Cc1ccoc1)C(=O)C1CC(=O)N(Cc2ccncc2)C1 (stereo unspecified)	-0.766
O=C(Cc1cnc(-n2cccc2)s1)NCCCO	-3.14
CCNC(=O)Nc1ncc(-c2cccnc2)s1	14.6
CCC(OC)C(=O)NCC1CCN(c2cnn(C)c(=O)c2)CC1 (stereo unspecified)	7.35
CNC(=O)CCS(=O)(=O)Cc1cc(Cl)c2c(c1)OCCCO2	-6.31
CO[C@@H]1CC[C@H]2[C@H]1OCCN2C(=O)C1=CCCC1	-6.34
NC(=O)c1cnn2c(C3CCN(CCO)CC3)ccnc12	0.695

Compound	cytotoxicity at 10 µM [%]
c1cnn(CC2CN(Cc3nc(C4CC4)no3)CCO2)c1 (stereo unspecified)	-27.6
O=C(NC1CC(=O)N(C2Cc3ccccc3C2)C1)c1csnn1 (stereo unspecified)	2.96
Cc1cn2c(n1)CCC(NC(=O)c1oc(Br)cc1C)C2 (stereo unspecified)	-20.8
CNC(=O)Cn1cc(C#N)c(=O)c2cc(Br)ccc21	23.7
CNC(=O)[C@@H]1COC[C@H]2CN(C(=O)c3cccc(OC)c3)C[C@H]21	12.2
CN(C)c1ccc(C(=O)N2CCCC2c2noc(C3CC3)n2)nn1 (stereo unspecified)	-8.36
Cc1cc(CNC(=O)[C@H]2CCCCN2C(=O)OC(C)(C)C)on1	-0.82
O=C(NCc1cccnc1)c1nc2c(s1)CCCN2c1ncccn1	8.44
Cc1oncc1C(=O)N1CCC2(C1)CN(c1cccnc1)C(=O)CN2C (stereo unspecified)	-5.26
CC(C)c1ocnc1C(=O)N1CCC(=O)Nc2cccnc21	1.15
CO[C@@H]1CCN(S(=O)(=O)c2cccnc2)[C@@H]2CN(CC3CC3)C[C@@H]21	-65.7
COCCCN(C)C1CCCN(Cc2noc(C)n2)C1 (stereo unspecified)	-8.06
Cn1nc(CC(C)(C)C)cc1NC(=O)c1ccc(CNC(N)=O)cc1	-1.78
CCS(=O)(=O)N1CCC2(CCC2NC(=O)c2ccn(C)c2)CC1 (stereo unspecified)	-2.11
Cc1cnc2n(c1=O)C(CC(=O)NCc1cc(-c3cccs3)on1)CS2 (stereo unspecified)	-1.51
CN(C)C(=O)NCc1cc2n(n1)CCCN(CC1[C@H]3CNC[C@@H]13)C2 (stereo partly specified)	-5.77
CCCc1nc(NCCCn2ccnc2)c2c(n1)c(C)nn2CC	8.26
O=C(CSc1ccc2c(c1)OCCO2)NS(=O)(=O)c1ccccc1F	1.98
